# Results: PubChem BioAssay AID1556 (The Scripps Research Institute Molecular Screening Center, 2009)
# About 1,300 (0.45%) of roughly 290,000 compounds were called active. Only a selection was taken, and actives are over-represented in it overall. Unmarked numbers belong to inactive results.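 How the source made its calls: active means inhibition above the mean plus 3 SD of all compounds in the same screening run (cut at about 4.5% in these data); inactive means the rest.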
# System: metallo-beta-lactamase IMP-1 (Pseudomonas aeruginosa)
# Experiment: IMP-1 metallo-beta-lactamase inhibitors, primary screen, biochemical, epi-absorbance readout, Pseudomonas aeruginosa enzyme (AID 1556);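 further: 0% = IMP-1 with DMSO and 100% = DMSO wells lacking enzyme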
# Settings: purified IMP-1, nitrocefin hydrolysis, epi-absorbance fluorescence; at 5.6 µM; hits give high values
# Summary of the method: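 Test system: recombinant IMP-1 enzyme, purified / Medium: HEPES buffer pH 7.1 with ZnSO4 and Brij 35 / Doses: single dose, 5.6 µM / Times: 25 °C, 15 min preincubation, 25 min reaction / Detection: Epi-absorbance via hydrolysed-nitrocefin quenching of white-plate fluorescence, 480/530 nm, EDTA stop / Evaluation: percent inhibition from optical density relative to buffer-blank wells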
row,SMILES,inhibition
1,CC1(C)C(c2ccccc2)=NC(c2cccnc2)=[N+]1[O-],-4.75%
2,CCCCn1c(=O)c(C(=O)Nc2ccccc2Cl)c(O)c2ccccc21,-1.42%
3,Cc1ccc(C)c(NC2=NCCCS2)c1,-1.87%
4,O=C(O)c1ccccc1NC(=O)C1C2CCC(O2)C1C(=O)O (stereo not given),-2.48%
5,C[N+]12CN3CN(CN(C3)C1)C2,5.56% (active)
6,CCN1C(=O)C(=Cc2c(C)n(CC(=O)NCC3CCCO3)c3ccccc23)C(=O)N(CC)C1=S (stereo not given),20% (active)
7,COc1cc2nc(N3CCN(C(=O)[C@@H]4CCCO4)CC3)nc(N)c2cc1OC,-4.21%
8,Cc1cccc(OP(=O)(Oc2cccc(C)c2)OC(c2ccccc2)C(F)(F)F)c1 (stereo not given),-4.97%
9,CCOC(=O)C1SC2(C(F)(F)C(F)F)CC1(O)c1c(c(OC)c3occc3c1OC)O2 (stereo not given),-3.5%
10,Clc1ccc2nc3c(c(-c4ccccc4)c2c1)CNCC3,-2.18%
